Experimental data taken from ChEMBL document CHEMBL1944548, “Discovery of kinase spectrum selective macrocycle (16E)-14-methyl-20-oxa-5,7,14,26-tetraazatetracyclo[19.3.1.1(2,6).1(8,12)]heptacosa-1(25),2(26),3,5,8(27),9,11,16,21,23-decaene (SB1317/TG02), a potent inhibitor of cyclin dependent kinases (CDKs), Janus kinase 2 (JAK2), and fms-like tyrosine …” (J Med Chem, 2012).
In brackets after ≈: the same amount, converted by molar mass. Activity calls are given as the source filed them. The rule behind the calls is not given here.

Legend:
[1] = Terminal half life in BALB/c mouse at 5 mg/kg, iv by LC-MS/MS analysis; type: ADME, organism-based; parameters: dose 5 mg/kg, route intravenous; conditions: in vivo, read-out: beta t1/2 (converted)
[2] = Half life in human liver microsomes at 5 uM by LC-MS/MS analysis; type: ADME, Microsome
Method in brief: (§1)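 5 μM with mouse, rat, dog or human liver microsomes (~0.87 mg/mL), 50 mM potassium phosphate pH 7.4, NADPH regeneration system, 37 °C.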

[3] = Solubility of the compound in PBS buffer at 250 uM at pH 7 by UV spectrophotometry; type: physicochemical
Cytochrome P450 2D6 = Cytochrome P450 2D6 (Homo sapiens, UniProt P10635); assay: Inhibition of CYP2D6 in human liver microsomes using dextromethorphan as substrate after 30 mins by LC-MS/MS analysis; type: ADME, Microsome
Method in brief: (§2)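 Human liver microsomes with 1 mM NADPH at 37 °C. Test concentrations 0.05, 0.25, 0.5, 2.5, 5 and 25 μM; final DMSO 0.35%. CYP1A: 0.25 mg/mL microsomes, ethoxyresorufin 0.5 μM, 5 min. CYP2D6: 0.5 mg/mL microsomes, dextromethorphan 5 μM, 30 min. IC50 from the fall in metabolite formation versus vehicle control. Selective inhibitors served as positive controls.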

[4] = Tmax in BALB/c mouse at 75 mg/kg, po by LC-MS/MS analysis; type: ADME, organism-based; parameters: dose 75 mg/kg, route oral; conditions: in vivo
Method in brief: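 Male BALB/c mice (~10−12 weeks, 17−22 g) gavaged with 75 mg/kg as a suspension in 0.5% methylcellulose/0.1% Tween 80. Serial blood by cardiac puncture over 0−24 h into K3EDTA, plasma stored at −70 °C, LC−MS/MS; parameters by noncompartmental analysis.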

[5] = Oral bioavailability in Wistar rat at 10 mg/kg by LC-MS/MS analysis; conditions: in vivo
[6] = Half life in dog liver microsomes at 5 uM by LC-MS/MS analysis; type: ADME, Canis lupus familiaris, Microsome; method in brief: as §1
[7] = Apparent permeability of the compound from apical to basolateral side in human Caco2 cells at 5 uM after 21 to 28 days by LC/MS analysis; type: ADME, cell-based; conditions: Caco-2
Method in brief: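 5 μM in HBSS (DMSO <1%) dosed apical or basolateral on 21−28-day confluent Caco-2 monolayers, both sides pH 7.4. Sampled at 2 h, quantified by LC/MS with four-point calibration. Monolayer integrity checked by pre-experiment TEER (450−650 Ωcm2) and Lucifer yellow; efflux ratio = Papp B→A / Papp A→B.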

HCT-116 [8] = assay: Antitumor activity against human HCT116 cells xenografted in BALB/c nude mouse assessed as tumor growth inhibition at 75 mg/kg, po qd administered thrice in a week for 15 days; type: functional; conditions: HCT-116, 360 h, read-out: GI
[9] = Plasma protein binding in human at 1000 ng/ml after 4 hrs by equilibrium dialysis method; type: ADME, cell-free; conditions: read-out: PPB
Method in brief: (§3)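 Equilibrium dialysis of plasma (mouse, dog, human) spiked to 1000 ng/mL against PBS, 4 h at 37 °C. Buffer side extracted in triplicate with MTBE, dried, reconstituted in methanol/water 60:40, measured by LC−MS/MS.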

[10] = target: Tyrosine-protein kinase JAK2 (Homo sapiens, UniProt O60674); assay: Inhibition of recombinant JAK2 using poly(Glu,Ala,Tyr) as substrate after 2 hrs by luminescence assay
Cytochrome P450 2C9 = Cytochrome P450 2C9 (Homo sapiens, UniProt P11712); assay: Inhibition of CYP2C9 in human liver microsomes using Tolbutamide as substrate after 60 mins by LC-MS/MS analysis; type: ADME, Microsome
Method in brief: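 Human liver microsomes (0.5 mg/mL for CYP2C19, 1 mg/mL for CYP2C9), NADPH 1 mM, test at 0.05−25 μM (DMSO 0.35% final), 37 °C; probes mephenytoin 25 μM (CYP2C19) and tolbutamide 120 μM (CYP2C9), 60 min each. IC50 from decrease in metabolite formation vs vehicle.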

HCT-116 [11] = assay: Antitumor activity against human HCT116 cells xenografted in BALB/c nude mouse assessed as tumor growth inhibition at 50 mg/kg, po qd administered thrice in a week for 15 days; type: functional, organism-based; parameters: dose 50 mg/kg
Method in brief: (§4)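 Female BALB/c nude mice implanted sc with 5 × 10^6 HCT-116 cells; treatment began day 8 after inoculation when tumors were 75–144 mm3 (group mean 105 mm3), 9–10 mice/group. Oral gavage at 50 or 75 mg/kg, Mon/Wed/Fri, in 0.5% methylcellulose/0.1% Tween 80, to day 15. Volume (w2l)/2 measured twice weekly. %TGI from day-15 median volumes vs vehicle.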

HCT-116 [12] = assay: Antiproliferative activity against human HCT116 cells after 48 hrs; type: functional, cell-based; conditions: HCT-116, 48 h
Cytochrome P450 1A2 = target: T1, Cytochrome P450 1A2 (Homo sapiens, UniProt P05177); assay: Inhibition of CYP1A2 in human liver microsomes using ethoxyresorufin as substrate after 5 mins by LC-MS/MS analysis; type: ADME, Microsome; method in brief: as §2
T1 sequence (P05177 whole entry): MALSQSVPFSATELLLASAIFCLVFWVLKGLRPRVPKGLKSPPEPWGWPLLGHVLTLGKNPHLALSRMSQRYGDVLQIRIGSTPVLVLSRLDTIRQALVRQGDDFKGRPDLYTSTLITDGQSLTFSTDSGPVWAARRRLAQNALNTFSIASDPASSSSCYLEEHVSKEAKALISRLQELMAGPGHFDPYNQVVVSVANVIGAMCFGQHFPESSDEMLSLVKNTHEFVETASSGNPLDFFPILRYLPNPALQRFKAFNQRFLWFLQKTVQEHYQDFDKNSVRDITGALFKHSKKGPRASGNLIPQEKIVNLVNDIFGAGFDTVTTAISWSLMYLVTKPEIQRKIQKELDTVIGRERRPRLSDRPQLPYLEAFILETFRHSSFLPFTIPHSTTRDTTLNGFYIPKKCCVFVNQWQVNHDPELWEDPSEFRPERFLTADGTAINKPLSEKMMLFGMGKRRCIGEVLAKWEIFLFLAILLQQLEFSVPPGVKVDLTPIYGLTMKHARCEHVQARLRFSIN

[13] = Oral bioavailability in Beagle dog at 10 mg/kg by LC-MS/MS analysis; conditions: in vivo
[14] = Terminal half life in BALB/c mouse at 75 mg/kg, po by LC-MS/MS analysis; type: ADME, organism-based; parameters: dose 75 mg/kg, route oral; conditions: in vivo, read-out: beta t1/2 (converted)
Method in brief: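 Male BALB/c mice, ~10−12 weeks, 17−22 g. Given 75 mg/kg by oral gavage as a suspension in 0.5% methylcellulose/0.1% Tween 80. Serial blood taken by cardiac puncture over 0−24 h into K3EDTA; plasma stored at −70 °C. Analysis by LC−MS/MS, parameters by noncompartmental methods.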

[15] = Plasma protein binding in dog at 1000 ng/ml after 4 hrs by equilibrium dialysis method; type: ADME, cell-free, Canis lupus familiaris; conditions: read-out: PPB; method in brief: as §3
Ramos = assay: Antitumor activity against human Ramos cells xenografted in BALB/c nude mouse assessed as tumor growth inhibition at 15 mg/kg, ip qd on a 5 days on 5 days off schedule for 15 days; type: functional; conditions: route intraperitoneal, read-out: GI
HCT-116 [16] = assay: Antitumor activity against human HCT116 cells xenografted in po dosed BALB/c nude mouse assessed as tumor growth inhibition; type: functional, organism-based; method in brief: as §4

Sequence of Cytochrome P450 2C9 (P11712 whole entry): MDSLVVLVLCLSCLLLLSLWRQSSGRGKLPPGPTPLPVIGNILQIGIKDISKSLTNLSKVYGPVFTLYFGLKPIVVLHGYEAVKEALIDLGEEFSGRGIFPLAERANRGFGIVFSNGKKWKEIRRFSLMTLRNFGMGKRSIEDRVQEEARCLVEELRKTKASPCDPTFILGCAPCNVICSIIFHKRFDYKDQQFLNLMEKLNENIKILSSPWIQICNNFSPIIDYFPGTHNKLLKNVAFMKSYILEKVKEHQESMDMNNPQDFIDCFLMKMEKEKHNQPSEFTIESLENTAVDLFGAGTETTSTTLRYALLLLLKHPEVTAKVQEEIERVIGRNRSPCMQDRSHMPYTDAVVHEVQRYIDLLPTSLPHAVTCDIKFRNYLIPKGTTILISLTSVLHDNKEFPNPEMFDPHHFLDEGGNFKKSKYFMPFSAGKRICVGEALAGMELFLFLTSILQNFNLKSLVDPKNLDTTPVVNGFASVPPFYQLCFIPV
Sequence of Tyrosine-protein kinase JAK2 (O60674 whole entry): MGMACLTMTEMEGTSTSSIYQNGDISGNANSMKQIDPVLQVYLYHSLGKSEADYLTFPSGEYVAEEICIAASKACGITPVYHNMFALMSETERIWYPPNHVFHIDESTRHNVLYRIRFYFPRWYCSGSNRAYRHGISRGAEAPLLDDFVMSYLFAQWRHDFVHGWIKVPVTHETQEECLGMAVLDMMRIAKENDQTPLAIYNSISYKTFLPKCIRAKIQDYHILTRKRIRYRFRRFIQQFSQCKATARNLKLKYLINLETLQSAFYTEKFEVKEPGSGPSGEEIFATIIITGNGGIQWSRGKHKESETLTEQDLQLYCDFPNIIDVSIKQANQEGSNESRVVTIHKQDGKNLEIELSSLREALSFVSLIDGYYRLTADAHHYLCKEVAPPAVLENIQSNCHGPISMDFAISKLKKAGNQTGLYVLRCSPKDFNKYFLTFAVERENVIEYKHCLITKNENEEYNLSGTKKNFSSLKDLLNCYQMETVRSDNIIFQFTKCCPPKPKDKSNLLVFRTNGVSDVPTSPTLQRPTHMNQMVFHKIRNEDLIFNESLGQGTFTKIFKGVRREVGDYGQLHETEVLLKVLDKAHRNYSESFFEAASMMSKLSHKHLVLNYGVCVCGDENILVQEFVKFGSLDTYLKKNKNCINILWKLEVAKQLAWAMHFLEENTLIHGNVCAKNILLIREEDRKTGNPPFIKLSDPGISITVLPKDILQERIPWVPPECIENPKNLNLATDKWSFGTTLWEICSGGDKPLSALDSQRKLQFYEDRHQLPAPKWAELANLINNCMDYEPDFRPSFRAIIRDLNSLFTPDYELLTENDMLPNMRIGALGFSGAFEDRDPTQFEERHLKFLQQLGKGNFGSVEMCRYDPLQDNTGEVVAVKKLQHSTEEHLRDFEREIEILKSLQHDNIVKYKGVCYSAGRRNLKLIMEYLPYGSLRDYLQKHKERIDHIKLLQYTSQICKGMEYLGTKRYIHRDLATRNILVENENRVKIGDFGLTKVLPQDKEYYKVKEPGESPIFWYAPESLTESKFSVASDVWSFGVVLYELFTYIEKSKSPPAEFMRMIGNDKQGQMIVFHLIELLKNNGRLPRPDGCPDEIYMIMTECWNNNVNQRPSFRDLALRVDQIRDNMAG
Sequence of Cytochrome P450 2D6 (P10635 whole entry): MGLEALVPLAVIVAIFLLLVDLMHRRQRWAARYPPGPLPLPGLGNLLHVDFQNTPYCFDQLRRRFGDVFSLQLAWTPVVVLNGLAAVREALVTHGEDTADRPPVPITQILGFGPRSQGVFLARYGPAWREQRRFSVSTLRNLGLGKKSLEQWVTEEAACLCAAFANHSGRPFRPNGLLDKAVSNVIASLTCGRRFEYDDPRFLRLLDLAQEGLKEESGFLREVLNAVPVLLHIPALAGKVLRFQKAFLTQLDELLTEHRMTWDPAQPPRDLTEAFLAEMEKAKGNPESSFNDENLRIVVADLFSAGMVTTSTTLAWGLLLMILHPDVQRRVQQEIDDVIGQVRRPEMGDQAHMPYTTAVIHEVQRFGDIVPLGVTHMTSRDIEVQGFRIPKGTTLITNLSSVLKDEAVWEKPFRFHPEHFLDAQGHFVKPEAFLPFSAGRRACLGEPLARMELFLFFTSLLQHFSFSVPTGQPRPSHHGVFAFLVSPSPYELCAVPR

## CN1C/C=C/CCOc2cccc(c2)-c2ccnc(n2)Nc2cccc(c2)C1 [ZOTIRACICLIB]
[1]
  half-life: 276 min
[2]
  half-life at 5 µM: 45 min
[3]
  solubility at 250 µM: 71.8 µg/mL (≈ 193 µM)
Cytochrome P450 2D6
  IC50: 950 nM
[4]
  Tmax: 30 min
[5]
  bioavailability: 4%
[6]
  half-life at 5 µM: 33 min
[7]
  Papp A→B at 5 µM: 28 ×10⁻⁶ cm/s
HCT-116 [8]
  inhibition in vivo at 75 mg/kg: 82%
[9]
  fraction unbound at 4 h, 1000 ng/ml: 0.001
[10]
  IC50: 73 nM
Cytochrome P450 2C9
  IC50: > 25000 nM
HCT-116 [11]
  growth inhibition (GI): Active
HCT-116 [12]
  IC50: 79 nM
Cytochrome P450 1A2
  IC50: > 25000 nM
[13]
  bioavailability: 37%
[14]
  half-life: 366 min
[15]
  fraction unbound at 4 h, 1000 ng/ml: 0.001
Ramos
  inhibition in vivo at 15 mg/kg: 63%
HCT-116 [16]
  growth inhibition (GI): Dose-dependent effect
